Assay results reported in ChEMBL document CHEMBL3259614, “Design, synthesis, and structure-activity relationship studies of novel fused heterocycles-linked triazoles with good activity and water solubility” (J Med Chem, 2014).
Values after ≈ are worked out from the molar mass of the structure shown.

Columns and labels:
[1] = test system: Candida albicans; experiment: Antimicrobial activity against Candida albicans SC5314 after 24 hrs by serial dilution method; assay type: functional; conditions: SC5314, 24 h
How it was run: (§1)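 Broth serial dilution MIC in 96-well plates following NCCLS/CLSI methods. Compounds were dissolved in DMSO and serially diluted in growth medium, with incubation at 35 °C. […] C. parapsilosis 22019 served as the quality-control strain in each assay.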

[2] = test system: Candida albicans; experiment: Antimicrobial activity against Candida albicans Y0109 after 24 hrs by serial dilution method; assay type: functional; conditions: Y0109, 24 h; how it was run: as §1
[3] = test system: Candida parapsilosis; experiment: Antimicrobial activity against Candida parapsilosis 22019 after 24 hrs by serial dilution method; assay type: functional; conditions: Lodderomyces parapsilosis, 22019, 24 h; how it was run: as §1
[4] = test system: Cryptococcus neoformans; experiment: Antimicrobial activity against Cryptococcus neoformans 32609 after 72 hrs by serial dilution method; assay type: functional; conditions: Cryptococcus neoformans, 32609, 72 h; how it was run: as §1
[5] = test system: Nakaseomyces glabratus; experiment: Antimicrobial activity against Candida glabrata 537 after 24 hrs by serial dilution method; assay type: functional; conditions: Nakaseomyces glabratus, 537, 24 h; how it was run: as §1
[6] = test system: Aspergillus fumigatus; experiment: Antimicrobial activity against Aspergillus fumigatus 7544 after 48 hrs by serial dilution method; assay type: functional; conditions: Aspergillus fumigatus, 7544, 48 h; how it was run: as §1
[7] = test system: Candida albicans; experiment: Antimicrobial activity against fluconazole-resistant Candida albicans 100 after 24 hrs by serial dilution method; assay type: functional; conditions: Candida albicans, 100, 24 h
How it was run: (§2)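 Broth serial-dilution MIC in 96-well plates following NCCLS guidance. Compounds were dissolved in DMSO and serially diluted in growth medium. Clinical isolates came from a hospital collection. […] C. parapsilosis ATCC 22019 served as the quality-control strain in each assay.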

[8] = test system: Candida albicans; experiment: Antimicrobial activity against fluconazole-resistant Candida albicans 103 after 24 hrs by serial dilution method; assay type: functional; conditions: Candida albicans, 103, 24 h; how it was run: as §2
[9] = test system: Candida albicans; experiment: Antimicrobial activity against fluconazole-resistant Candida albicans J18 after 24 hrs by serial dilution method; assay type: functional; conditions: J18, 24 h; how it was run: as §2
[10] = test system: Candida albicans; experiment: Antimicrobial activity against fluconazole-resistant Candida albicans J28 after 24 hrs by serial dilution method; assay type: functional; conditions: J28, 24 h; how it was run: as §2
[11] = test system: Candida albicans; experiment: Antimicrobial activity against fluconazole-resistant Candida albicans J38 after 24 hrs by serial dilution method; assay type: functional; conditions: J38, 24 h; how it was run: as §2
[12] = test system: Candida albicans; experiment: Ratio of fluconazole MIC to compound MIC for fluconazole-resistant Candida albicans 103 after 24 hrs by serial dilution method; assay type: functional
[13] = test system: Candida albicans; experiment: Ratio of fluconazole MIC to compound MIC for fluconazole-resistant Candida albicans 100 after 24 hrs by serial dilution method; assay type: functional
[14] = test system: Candida albicans; experiment: Ratio of fluconazole MIC to compound MIC for fluconazole-resistant Candida albicans J18 after 24 hrs by serial dilution method; assay type: functional
[15] = Aqueous solubility of the compound in hydrochloric acid solution at pH 1.2; assay type: physicochemical
How it was run: (§3)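 Excess solid was stirred for 3 h in pH 1.2 hydrochloric acid or pH 7.4 phosphate buffer, then filtered through 0.45 μm. Absorbance at the UV maximum was compared with a methanol standard, C′ = A′C/A, with values reported in mg/mL. Determined at 30 °C; mean ± SD, n = 3.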

[16] = Aqueous solubility of the compound in phosphate buffer at pH 7.4; assay type: physicochemical; how it was run: as §3

Structure (SMILES)	MIC [1]	MIC [2]	MIC [3]	MIC [4]	MIC [5]	MIC [6]	MIC [7]	MIC [8]	MIC [9]	MIC [10]	MIC [11]	Ratio [12]	Ratio [13]	Ratio [14]	solubility [15]	solubility [16]
C[C@@H](N1CCn2nnc(Br)c2C1)[C@](O)(Cn1cncn1)c1ccc(F)cc1F	≤ 0.0312 µg/mL	0.0625 µg/mL (≈ 0.138 µM)	0.125 µg/mL (≈ 0.275 µM)	≤ 0.0625 µg/mL	0.25 µg/mL (≈ 0.55 µM)	8 µg/mL (≈ 17.6 µM)	> 32 µg/mL	> 32 µg/mL	> 32 µg/mL	2 µg/mL (≈ 4.4 µM)	0.25 µg/mL (≈ 0.55 µM)	16	16	16		
C[C@@H](N1CCn2nc(-c3ccccc3)nc2C1)[C@](O)(Cn1cncn1)c1ccc(F)cc1F	0.0625 µg/mL (≈ 0.138 µM)	0.125 µg/mL (≈ 0.277 µM)	0.125 µg/mL (≈ 0.277 µM)	0.125 µg/mL (≈ 0.277 µM)	0.125 µg/mL (≈ 0.277 µM)	32 µg/mL (≈ 70.9 µM)	> 32 µg/mL	> 32 µg/mL	> 32 µg/mL	0.5 µg/mL (≈ 1.11 µM)	0.0625 µg/mL (≈ 0.138 µM)	16	16	16	316 µg/mL (≈ 700 µM)	97 µg/mL (≈ 215 µM)
C[C@@H](N1CCn2nc(-c3cccnc3)nc2C1)[C@](O)(Cn1cncn1)c1ccc(F)cc1F	0.0312 µg/mL (≈ 0.0691 µM)	0.0312 µg/mL (≈ 0.0691 µM)	0.0312 µg/mL (≈ 0.0691 µM)	0.0312 µg/mL (≈ 0.0691 µM)	0.0312 µg/mL (≈ 0.0691 µM)	32 µg/mL (≈ 70.7 µM)									5900 µg/mL (≈ 13000 µM)	1820 µg/mL (≈ 4010 µM)
C[C@@H](N1CCc2nc(-c3ccccc3)sc2C1)[C@](O)(Cn1cncn1)c1ccc(F)cc1F	0.5 µg/mL (≈ 1.07 µM)	0.5 µg/mL (≈ 1.07 µM)	0.5 µg/mL (≈ 1.07 µM)	0.125 µg/mL (≈ 0.267 µM)	0.5 µg/mL (≈ 1.07 µM)	16 µg/mL (≈ 34.2 µM)									1250 µg/mL (≈ 2670 µM)	130 µg/mL (≈ 278 µM)
C[C@@H](N1CCc2nc(-c3cccnc3)sc2C1)[C@](O)(Cn1cncn1)c1ccc(F)cc1F	0.0312 µg/mL (≈ 0.0667 µM)	0.0312 µg/mL (≈ 0.0667 µM)	0.125 µg/mL (≈ 0.267 µM)	0.0625 µg/mL (≈ 0.133 µM)	0.125 µg/mL (≈ 0.267 µM)	2 µg/mL (≈ 4.27 µM)									10100 µg/mL (≈ 21500 µM)	2360 µg/mL (≈ 5040 µM)
C[C@@H](N1CCc2nc(-c3cncnc3)sc2C1)[C@](O)(Cn1cncn1)c1ccc(F)cc1F	0.0156 µg/mL (≈ 0.0332 µM)	0.0156 µg/mL (≈ 0.0332 µM)	0.0625 µg/mL (≈ 0.133 µM)	0.0625 µg/mL (≈ 0.133 µM)	0.0625 µg/mL (≈ 0.133 µM)	1 µg/mL (≈ 2.13 µM)	> 16 µg/mL	8 µg/mL (≈ 17 µM)	> 16 µg/mL	0.0625 µg/mL (≈ 0.133 µM)	≤ 0.0312 µg/mL				14700 µg/mL (≈ 31300 µM)	3090 µg/mL (≈ 6590 µM)
C[C@@H](N1CCc2sc(-c3ccc(C#N)nc3)cc2C1)[C@](O)(Cn1cncn1)c1ccc(F)cc1F	1 µg/mL (≈ 2.03 µM)	4 µg/mL (≈ 8.12 µM)	2 µg/mL (≈ 4.06 µM)	1 µg/mL (≈ 2.03 µM)	2 µg/mL (≈ 4.06 µM)	32 µg/mL (≈ 65 µM)										
C[C@@H](N1CCc2sc(-c3ccncc3)cc2C1)[C@](O)(Cn1cncn1)c1ccc(F)cc1F	1 µg/mL (≈ 2.14 µM)	2 µg/mL (≈ 4.28 µM)	4 µg/mL (≈ 8.56 µM)	4 µg/mL (≈ 8.56 µM)	8 µg/mL (≈ 17.1 µM)	> 32 µg/mL										
C[C@@H](N1CCc2sc(-c3cccnc3)cc2C1)[C@](O)(Cn1cncn1)c1ccc(F)cc1F	1 µg/mL (≈ 2.14 µM)	8 µg/mL (≈ 17.1 µM)	4 µg/mL (≈ 8.56 µM)	4 µg/mL (≈ 8.56 µM)	2 µg/mL (≈ 4.28 µM)	32 µg/mL (≈ 68.4 µM)										
C[C@@H](N1CCc2cc(Br)sc2C1)[C@](O)(Cn1cncn1)c1ccc(F)cc1F	1 µg/mL (≈ 2.13 µM)	0.5 µg/mL (≈ 1.07 µM)	2 µg/mL (≈ 4.26 µM)	0.5 µg/mL (≈ 1.07 µM)	1 µg/mL (≈ 2.13 µM)	32 µg/mL (≈ 68.2 µM)										
C[C@@H](N1CCc2cc(-c3ccncc3)sc2C1)[C@](O)(Cn1cncn1)c1ccc(F)cc1F	1 µg/mL (≈ 2.14 µM)	4 µg/mL (≈ 8.56 µM)	2 µg/mL (≈ 4.28 µM)	1 µg/mL (≈ 2.14 µM)	2 µg/mL (≈ 4.28 µM)	32 µg/mL (≈ 68.4 µM)										
C[C@@H](N1CCc2cc(-c3cccnc3)sc2C1)[C@](O)(Cn1cncn1)c1ccc(F)cc1F	0.5 µg/mL (≈ 1.07 µM)	1 µg/mL (≈ 2.14 µM)	1 µg/mL (≈ 2.14 µM)	0.5 µg/mL (≈ 1.07 µM)	1 µg/mL (≈ 2.14 µM)	8 µg/mL (≈ 17.1 µM)										
C[C@@H](N1CCc2cc(-c3cncnc3)sc2C1)[C@](O)(Cn1cncn1)c1ccc(F)cc1F	0.5 µg/mL (≈ 1.07 µM)	0.25 µg/mL (≈ 0.534 µM)	0.5 µg/mL (≈ 1.07 µM)	0.5 µg/mL (≈ 1.07 µM)	1 µg/mL (≈ 2.13 µM)	16 µg/mL (≈ 34.1 µM)										
C[C@@H](N1CCc2cc(-c3ccc(C#N)nc3)sc2C1)[C@](O)(Cn1cncn1)c1ccc(F)cc1F	2 µg/mL (≈ 4.06 µM)	4 µg/mL (≈ 8.12 µM)	4 µg/mL (≈ 8.12 µM)	4 µg/mL (≈ 8.12 µM)	4 µg/mL (≈ 8.12 µM)	32 µg/mL (≈ 65 µM)										
C[C@@H](N1CCc2nc(-c3cncnc3)sc2C1)[C@](O)(Cn1cncn1)c1ccc(F)cc1F.Cl																14800 µg/mL
CS(=O)(=O)O.C[C@@H](N1CCc2nc(-c3cncnc3)sc2C1)[C@](O)(Cn1cncn1)c1ccc(F)cc1F																12000 µg/mL
C[C@@H](N1CCc2nc(-c3cncnc3)sc2C1)[C@](O)(Cn1cncn1)c1ccc(F)cc1F.Cc1ccc(S(=O)(=O)O)cc1																5800 µg/mL
C[C@@H](N1CCc2nc(-c3cncnc3)sc2C1)[C@](O)(Cn1cncn1)c1ccc(F)cc1F.O=S(=O)(O)O																108000 µg/mL
Br.C[C@@H](N1CCc2nc(-c3cncnc3)sc2C1)[C@](O)(Cn1cncn1)c1ccc(F)cc1F																12100 µg/mL
C[C@@H](N1CCc2nc(-c3cncnc3)sc2C1)[C@](O)(Cn1cncn1)c1ccc(F)cc1F.O=P(O)(O)O																8330 µg/mL
C[C@@H](n1cnc2cc(Cl)ccc2c1=O)[C@](O)(Cn1cncn1)c1ccc(F)cc1F [ALBACONAZOLE]	0.0078 µg/mL (≈ 0.0181 µM)	≤ 0.0312 µg/mL	0.0156 µg/mL (≈ 0.0361 µM)	≤ 0.0312 µg/mL	≤ 0.0312 µg/mL	0.5 µg/mL (≈ 1.16 µM)	8 µg/mL (≈ 18.5 µM)	4 µg/mL (≈ 9.26 µM)	> 16 µg/mL	≤ 0.0312 µg/mL	≤ 0.0312 µg/mL				1 µg/mL (≈ 2.32 µM)	
C[C@@H]1[C@H](O)[C@@H](C)/C=C/C=C/C=C/C=C/C=C/C=C/C=C/[C@H](O[C@@H]2O[C@H](C)[C@@H](O)[C@H](N)[C@@H]2O)C[C@@H]2O[C@](O)(C[C@@H](O)C[C@@H](O)[C@H](O)CC[C@@H](O)C[C@@H](O)CC(=O)O[C@H]1C)C[C@H](O)[C@H]2C(=O)O [AMPHOTERICIN B]	1 µg/mL (≈ 1.08 µM)	1 µg/mL (≈ 1.08 µM)	0.5 µg/mL (≈ 0.541 µM)	1 µg/mL (≈ 1.08 µM)	0.5 µg/mL (≈ 0.541 µM)	4 µg/mL (≈ 4.33 µM)										
C[C@@H](c1nc(-c2ccc(C#N)cc2)cs1)[C@](O)(Cn1cncn1)c1ccc(F)cc1F [RAVUCONAZOLE]	0.0625 µg/mL (≈ 0.143 µM)	0.0625 µg/mL (≈ 0.143 µM)	0.125 µg/mL (≈ 0.286 µM)	≤ 0.0625 µg/mL	≤ 0.125 µg/mL	1 µg/mL (≈ 2.29 µM)									3 µg/mL (≈ 6.86 µM)	
C[C@@H](c1ncncc1F)[C@](O)(Cn1cncn1)c1ccc(F)cc1F [VORICONAZOLE]	≤ 0.0625 µg/mL	0.0625 µg/mL (≈ 0.179 µM)	0.125 µg/mL (≈ 0.358 µM)	0.0625 µg/mL (≈ 0.179 µM)	≤ 0.125 µg/mL	2 µg/mL (≈ 5.73 µM)	> 16 µg/mL	> 16 µg/mL	> 16 µg/mL	0.0625 µg/mL (≈ 0.179 µM)	0.0625 µg/mL (≈ 0.179 µM)				1260 µg/mL (≈ 3620 µM)	682 µg/mL (≈ 1950 µM)
